Assay [1] has as its system HUVEC. Nature of the assay: Downregulation of DKK1 in human umbilical cord derived endothelial colony forming cells by qRT-PCR analysis. It is filed as functional, cell-based. A general note: Quantitative PCR measures a nucleic acid by following its amplification.
The test system of assay [2] is HUVEC. Briefly: Effect on pro-angiogenic property in human umbilical cord derived endothelial colony forming cells assessed as increase in intracellular CXCR4 protein phosphorylation by Western blotting analysis. It counts as functional, cell-based. (Immunoblotting shows a protein as a band on a membrane.)
Assay [3] deals with HUVEC. Briefly: Resistance to serum induced starvation of cell apoptosis in human umbilical cord derived endothelial colony forming cells grown in EBM2 medium measured in presence of panobinostat by annexin V staining analysis. It counts as functional, cell-based. Put shortly:
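Drug- or vehicle-pretreated ECFCs were serum-starved overnight (16 hr) in EBM-2 lacking supplements. Cells were then suspended in annexin V binding buffer, stained with annexin V and 7-AAD, and analysed by flow cytometry. Values are percentage of vehicle control ±SEM, n = 3 experiments in duplicate.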

The test system of assay [4] is HUVEC. Nature of the assay: Effect on pro-angiogenic property in human umbilical cord derived endothelial colony forming cells assessed as increase in ERK2 protein phosphorylation by Western blotting analysis. It is filed as functional, cell-based.
Assay [5] deals with HUVEC. Nature of the assay: Effect on pro-angiogenic property in human umbilical cord derived endothelial colony forming cells assessed as cell migration treated for 72 hrs measured by crystal violet staining analysis based gap closure assay. It counts as functional. Conditions: dose 0.1-5 µM.
The test system of assay [6] is HUVEC. Briefly: Effect on pro-angiogenic property in human umbilical cord derived endothelial colony forming cells assessed as increase in HEY2 level in presence of panobinostat by qRT-PCR analysis. It is filed as functional, cell-based.
The subject of assay [7] is HUVEC. Nature of the assay: Effect on pro-angiogenic property in human umbilical cord derived endothelial colony forming cells assessed as increase in VEGFR2 protein level by Western blotting analysis. It counts as functional, cell-based.
Assay [8] relates to HUVEC. Nature of the assay: Effect on pro-angiogenic property in human umbilical cord derived endothelial colony forming cells assessed as increase in cell migration treated at 5 uM for 72 hrs in presence of panobinostat measured by crystal violet staining analysis based gap closure assay. It is filed as functional.
Assay [9] relates to HUVEC. Briefly: Effect on pro-angiogenic property in human umbilical cord derived endothelial colony forming cells assessed as formation of capillary network on matrigel. It counts as functional, cell-based. The settings on record: dose 0.01-5 µM. Put shortly:
(§1)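 Drug- or vehicle-pretreated ECFCs seeded at 5,000 cells/well on phenol-red-free growth-factor-reduced Matrigel in duplicate; after 24 hr stained with 5 μg/mL calcein 5 min at 37°C, imaged at 2.5×. Total tube length expressed as percentage of vehicle control ±SEM, three independent experiments.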

Assay [10] relates to HUVEC. Nature of the assay: Effect on pro-angiogenic property in human umbilical cord derived endothelial colony forming cells assessed as formation of capillary network on matrigel at 5 uM for 72 hrs in presence of panobinostat. It is filed as functional, cell-based. Put shortly:
as §1

The subject of assay [11] is Mus musculus. Briefly: Activation of vasculogenesis in NOD/SCID immunodeficient mouse xenografted with drug pretreated human umbilical cord derived endothelial colony forming cells assessed as increase in formation of micro-capillaries in presence of panobinostat by H and E staining analysis. It counts as functional, organism-based. Put shortly: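 ECFCs (4 × 10^6 cells/mL), drug cocktail-pretreated or not, mixed into 1.5 mg/mL type I collagen gels, polymerized 30 min at 37°C, held 18 hr in drug-free medium, implanted into flanks of 6–12-week-old NOD/SCID mice. Explants harvested at 3 weeks; H&E and anti-human CD31 staining; closed hCD31+ capillaries counted per area, n = 6 mice per group, ±SEM.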
For orientation: A xenograft is tissue or cells of one species grown in another, often human tumour cells in immunodeficient mice.

The subject of assay [12] is HUVEC. Briefly: Effect on pro-angiogenic property in human umbilical cord derived endothelial colony forming cells assessed as increase in ANGPT2 level by qRT-PCR analysis. It is filed as functional, cell-based.
Assay [13] deals with HUVEC. Nature of the assay: Downregulation of SEMA3A in human umbilical cord derived endothelial colony forming cells by qRT-PCR analysis. It counts as functional, cell-based.
Assay [14] deals with Histone-lysine N-methyltransferase EZH2 (Homo sapiens) (UniProt Q15910). Nature of the assay: Inhibition of EZH2 in human umbilical cord derived endothelial colony forming cells assessed as decrease in H3K27me2 level at 0.01 to 5 uM by Western blotting analysis. It is filed as cell-based. The settings on record: Umbilical cord derived endothelial colony forming cell, dose 0.01-5 µM, time 24-72 hrs, TDE = time-dependent effect. The method in brief:
(§2)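 Human cord-blood ECFC clones, at least three independent, passages 3–6, grown in EGM-2 with 10% FBS. Histone methylation marks were assessed by western blot, with total histone H3 and H4 as loading controls.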

Assay [15] relates to HUVEC. Briefly: Effect on human umbilical cord derived endothelial colony forming cells assessed as reversal of decrease in H3 acetylation level in presence of panobinostat measured after 24 hrs of drug removal by qRT-PCR analysis. It counts as functional, cell-based.
The subject of assay [16] is Umbilical cord derived endothelial colony forming cell. Nature of the assay: Activation of WNT pro-angiogenic pathway in human umbilical cord derived endothelial colony forming cells by measuring WNT5A level in presence of panobinostat by qRT-PCR analysis. It counts as cell-based. The settings on record: filed as activator.
The test system is the same in assay [17]. Briefly: Activation of WNT pro-angiogenic pathway in human umbilical cord derived endothelial colony forming cells by measuring FZD2 level in presence of panobinostat by qRT-PCR analysis. It counts as cell-based. The settings on record: filed as activator.
Assay [18] shares this test system. Briefly: Activation of WNT pro-angiogenic pathway in human umbilical cord derived endothelial colony forming cells by measuring EGR1 level in presence of panobinostat by qRT-PCR analysis. It counts as cell-based. The settings on record: filed as activator.
The subject of assay [19] is HUVEC. Briefly: Effect on pro-angiogenic property in human umbilical cord derived endothelial colony forming cells assessed as increase in CXCR4 level by qRT-PCR analysis. It counts as functional, cell-based.
Assay [20] concerns the target Histone-lysine N-methyltransferase EZH2 (Homo sapiens) (UniProt Q15910). Briefly: Inhibition of EZH2 in human umbilical cord derived endothelial colony forming cells assessed as decrease in H3K4me3 level at 0.01 to 5 uM measured after 24 to 72 hrs by Western blotting analysis. It counts as cell-based. Conditions: Umbilical cord derived endothelial colony forming cell, dose 0.01-5 µM, time 24-72 hrs. The method in brief: as §2

For assay [21] the target is unchanged. Nature of the assay: Inhibition of EZH2 in human umbilical cord derived endothelial colony forming cells assessed as decrease in H3K9me3 level at 0.01 to 5 uM measured after 24 to 72 hrs by Western blotting analysis. It is filed as cell-based. Conditions: Umbilical cord derived endothelial colony forming cell, dose 0.01-5 µM, time 24-72 hrs. Put shortly: as §2

Assay [22] has the same target. Nature of the assay: Inhibition of EZH2 in human umbilical cord derived endothelial colony forming cells assessed as decrease in H3K27me1 level at 0.01 to 5 uM measured after 24 to 72 hrs by Western blotting analysis. It counts as cell-based. Conditions: Umbilical cord derived endothelial colony forming cell, dose 0.01-5 µM, time 24-72 hrs. The method in brief: as §2

Assay [23] has as its system Umbilical cord derived endothelial colony forming cell. Nature of the assay: Inhibition of H3K9 methyltransferase G9a in human umbilical cord derived endothelial colony forming cells assessed as decrease in protein level by Western blotting analysis. It is filed as cell-based. The method in brief:
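Cord-blood ECFCs were treated with an EZH2 inhibitor at 5 μM for 72 hr, then an HDAC inhibitor at 10 nM for 2 hr, or with vehicle. Levels of the epigenetic enzymes were read by western blot, with tubulin as loading control.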

Assay [24] shares this test system. Nature of the assay: Activation of WNT pro-angiogenic pathway in human umbilical cord derived endothelial colony forming cells by measuring DKK3 level at 5 uM for 72 hrs in presence of panobinostat for 2 hrs by qRT-PCR analysis. It is filed as cell-based. The settings on record: filed as activator.

Calls of active or inactive are those of the source. No cut-off for these calls is given here.

The record followed here is ChEMBL document CHEMBL5674876, “Epigenetic Activation of Pro-angiogenic Signaling Pathways in Human Endothelial Progenitors Increases Vasculogenesis” (Stem Cell Reports, 2017).

Sequence of Histone-lysine N-methyltransferase EZH2 (Homo sapiens) (Q15910 whole entry, looked up): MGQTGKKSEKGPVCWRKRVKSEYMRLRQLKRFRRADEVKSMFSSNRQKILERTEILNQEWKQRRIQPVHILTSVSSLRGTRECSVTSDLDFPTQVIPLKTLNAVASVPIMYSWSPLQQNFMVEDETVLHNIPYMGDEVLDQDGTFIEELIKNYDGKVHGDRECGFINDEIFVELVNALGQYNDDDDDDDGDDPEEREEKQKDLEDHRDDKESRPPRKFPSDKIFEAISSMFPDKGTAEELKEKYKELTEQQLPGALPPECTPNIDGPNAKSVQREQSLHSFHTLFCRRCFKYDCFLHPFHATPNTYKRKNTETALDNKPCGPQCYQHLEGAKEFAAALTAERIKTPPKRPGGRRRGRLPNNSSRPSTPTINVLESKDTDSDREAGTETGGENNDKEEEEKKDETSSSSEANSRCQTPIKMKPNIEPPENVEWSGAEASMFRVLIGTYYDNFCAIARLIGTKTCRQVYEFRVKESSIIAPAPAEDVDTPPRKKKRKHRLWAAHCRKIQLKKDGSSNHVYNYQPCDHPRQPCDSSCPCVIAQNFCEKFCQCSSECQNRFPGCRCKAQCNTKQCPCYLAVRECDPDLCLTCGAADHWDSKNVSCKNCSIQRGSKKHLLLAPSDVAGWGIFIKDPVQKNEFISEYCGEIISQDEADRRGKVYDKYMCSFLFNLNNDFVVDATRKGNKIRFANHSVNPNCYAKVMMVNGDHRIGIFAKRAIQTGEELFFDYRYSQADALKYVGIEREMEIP

As for `CCCc1cc(C)[nH]c(=O)c1CNC(=O)c1cc(-c2ccnc(N3CCN(C)CC3)c2)cc2c1cnn2C(C)C`, the outcome in assay [1], in assay [2], in assay [3], in [4], in [6] and in [7] was Active. The outcome in assay [8], in assay [10], in assay [11], in [12], in assay [13] and in [15] was Active. Further, the result in assay [16], in [17], in assay [18], in assay [19] and in assay [24] was Active. Moreover, the Activity entry in assay [5] and in [9] was “Dose-Dependent Effect” each time. For the same compound, the inhibition result in [14] was “Tde”. Moreover, the inhibition entry in [20], in assay [21], in assay [22] and in assay [23] was “inactive” each time.
